# Assay outcomes from PubChem.
# MPTP inh: permeability transition pore inhibition | 360,000 compounds, 1.4% hits | isolated mouse mitochondria, Ca2+ swelling absorbance, 30 min | inhibition, % at 10 µM;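 active = inhibition of 50% or more, scaled per plate between neutral and stimulator controls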;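 also: 0% = DMSO wells given calcium and 100% = 1 mM EGTA wells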
# WT yeast gro inh: growth inhibition of WT yeast, mitochondrial fusion screen; mitochondrial fusion phenotypic screen, WT strain; inhibition, % at 10 µM; 190,000 compounds, 2.1% hits; AID 1362; in the data active = inhibition above about 58%; tested in S. cerevisiae
# CHOP inh: inhibitors of CHOP induction in ER stress response; CHO-K1 CHOP-promoter luciferase, tunicamycin-induced, 15-18 h; inhibition, % at 10 µM; 220,000 compounds, 3.8% hits; AID 2732;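 active = compounds that reduced the stress-induced luciferase reporter signal by more than about 70% of percent inhibition, limit read from the data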;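 also: 0% = tunicamycin plus vehicle and 100% = wells without tunicamycin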
# EBV gp42 block: inhibitors of Epstein-Barr virus glycoprotein 42. Q1HVG2. Fluorescence polarization binding assay, mP read-out. inhibition, % (tested at 21.74 µM). 220,000 compounds, 0.42% hits. AID 1085; in the data active = inhibition above about 50%
# Target sequence (Q1HVG2 whole entry, looked up): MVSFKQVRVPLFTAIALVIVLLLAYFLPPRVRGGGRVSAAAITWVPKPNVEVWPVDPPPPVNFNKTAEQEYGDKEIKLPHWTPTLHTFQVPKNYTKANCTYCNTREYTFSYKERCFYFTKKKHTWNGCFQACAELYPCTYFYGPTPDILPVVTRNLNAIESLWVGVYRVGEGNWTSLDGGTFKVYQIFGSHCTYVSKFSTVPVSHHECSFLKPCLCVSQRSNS
# TbMetRS inhib: blocks T. brucei methionyl-tRNA synthetase activity | purified T. brucei MetRS, ATP depletion, Kinase-Glo luminescence | inhibition, % at 11.9 µM | 360,000 compounds, 0.4% hits | AID 624268;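 active = inhibition above a per-plate cutoff of the control wells' mean inhibition plus 3 SD, cut at about 5.5% in these data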;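 also: 0% = DMSO wells median and 100% = median of wells with control inhibitor compound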
#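 Dosing: 11.9 µM single point; system: parasite MetRS enzyme; technique: luminescence of leftover ATP; times: 15 min enzyme-compound preincubation, 2 h reaction, 10 min detection, 25 °C; replicates: each compound tested once; read-out basis: percent inhibition relative to median high and low control wells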
# GRIN3A LBD mod: modulators (binders) of human NR3A ligand-binding domain | NR3A LBD differential scanning fluorimetry, Tm shift; 0% = protein alone, 100% = glycine-bound protein | Tm shift relative to glycine control, % at 25 µM | 340,000 compounds, 2.5% hits;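 active = melting temperature shift of at least 10% of the positive control shift, at one fixed dose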
# Starred values were filed as active, the others as inactive; x = not tested or not shown; ! = not active in a repeat. This is a sample that favours compounds with a hit; in the whole collection about 6.4% have one here.
SMILES,MPTP inh,WT yeast gro inh,CHOP inh,EBV gp42 block,TbMetRS inhib,GRIN3A LBD mod
COc1ccc(C(=O)CC(=O)c2ccccc2O)cc1,-3,x,x,x,2,3
C[C@H]1[C@H](C)CC[C@]2(C(=O)O)CC[C@]3(C)C(=CC[C@@H]4[C@@]5(C)CC[C@H](O)C(C)(C)[C@@H]5CC[C@]43C)[C@H]12,1,x,73*,-9,-1,0
Cc1cccc(-c2ncc(CN3CCCC(CO)(Cc4ccccc4C)C3)cn2)c1 (configuration not stated),0,60*,11,-12,0,-6
Cc1nc2c(o1)CCc1ccccc1C2N1CCN(C)CC1 (configuration not stated),-1,1,42,-5,0,13*!
Cc1ccc(O)c(-c2cc(C(=O)Nc3cccnc3)[nH]n2)c1,4,x,-4,-9,0,29*
O=C(/C=C/c1ccccc1)Nc1ccc(S(=O)(=O)N2CCOCC2)cc1,1,x,x,x,1,31*
CCOC(=O)CNc1nc(C(C)(C)C)nc2c1nnn2Cc1ccccc1Cl,4,0,81*,-5,0,-1
Oc1ccc(Nc2nc(-c3ccccc3F)nc3ccccc23)cc1,1,x,x,x,-1,25*
COc1ccc(CCN(C(=O)c2ccc(F)cc2)C2=CC3CCC(C2)N3C)cc1OC (configuration not stated),-1,x,x,x,-1,-6
O=c1cc(N2CCCCC2)c(-c2ccccc2)nn1Cc1ccc(Cl)cc1,0,30,71*,-11,-1,4
COc1ccc(C(=O)NC2CCCCC2)cc1OC1CCN(C(C)C)CC1,-1,x,x,x,0,13*
C=CCNC(=S)N/N=C/c1ccc(C(C)(C)C)cc1,2,76*,95*,-7,-1,-10
CC(=O)Cc1nsc(NC(=O)c2ccc(-c3cccc(C(F)(F)F)c3)o2)n1,5,8,9,-3,0,-4
COC(=O)CN1C(=S)N(c2ccc(F)cc2)C(=O)C1CC(=O)Nc1ccc(OC)cc1 (configuration not stated),1,x,4,-15,0,8
CCOc1ccc(C(=O)Nc2ccc(N3CCN(C(=O)c4ccco4)CC3)cc2)cc1Br,0,x,x,x,0,-6
COc1ccc(S(=O)(=O)N=N/C=C2\C=CC=CN2O)cc1OC,0,x,x,x,-1,x
O=C(Nc1ccc(F)cc1F)c1cccn1-c1ncc(C(F)(F)F)cc1Cl,1,3,43,0,-1,1
O=C(c1cccs1)N1CCc2c([nH]c3ccccc23)C1c1ccccn1 (configuration not stated),1,11,1,18,2,1
Cc1cc(C)nc(N2CCCC(C(=O)NCCc3cccc(F)c3)C2)n1 (configuration not stated),0,9,-25,-21,0,-2
COc1ccc(OCCSc2nc(C)c(Cc3ccccc3)c(=O)[nH]2)cc1,2,0,-6,-2,-1,1
COc1ccc(-c2cc3cccc(OC)c3oc2=O)cc1,0,x,x,x,-1,-1
CCCCn1c(CN(Cc2ccccc2)Cc2ccccc2)nc2c1c(=O)n(C)c(=O)n2C,-1,x,x,x,0,25*
COc1cc(/C=C/C(=O)c2ccc(NS(=O)(=O)c3ccc(C)cc3)cc2)cc(OC)c1O,2,7,-198,-32,2,11*
O=C(O)c1ccc(-n2c(=O)c3ccccc3c3ccccc3c2=O)cc1,-1,9,5,-12,-1,0
Cc1nnc(SCc2nnc(-c3cccs3)o2)n1Cc1ccccc1,-2,-7,-13,-4,1,-1
O=C(Oc1c(Cl)cc(Cl)c2cccnc12)c1cccs1,1,60*,62,-9,0,-9
COc1ccc(C=C2SC(=O)NC2=O)cc1OC,-1,x,x,x,0,16*
CCOc1cc(Br)c(C=O)cc1OCC,4,1,-39,-17,0,-2
COc1cccc(-c2cc(C(=O)Nc3ccc4c(c3)OCO4)no2)c1,2,x,x,x,-1,15*
CCCOc1ccc(-c2nn(-c3ccccc3)cc2/C=C2\SC(N)=NC2=O)cc1C,0,-24,-10,-73,0,16*
